Results as given in ChEMBL document CHEMBL3232862, “Optimization of chemical functionalities of indole-2-carboxamides to improve allosteric parameters for the cannabinoid receptor 1 (CB1)” (J Med Chem, 2014).
Activity calls are given as the source filed them. No cut-off for these calls is given here.

How the values were obtained:
[1] = target: Cannabinoid receptor 1 (Homo sapiens) (UniProt P21554); assay: Positive allosteric modulation of cannabinoid CB1 receptor (unknown origin) expressed in HEK293 cells assessed as effect on ERK1/2 phosphorylation at 5 uM by Western blot analysis in absence of siRNA targeting beta-arrestin 1; format: cell-based
Outline: (§1)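 HEK293 cells were lipofectamine-transfected with CB1, with or without β-arrestin 1 siRNA (2.6 μg) or a nonsilencing control. After 24 h they were serum-starved for 18 h, with optional PTX at 5 ng/mL for 16 h at 37 °C. Cells were exposed 5 min to modulator (0–10 μM) plus 0.2 μM CP55,940 and lysed. 12 μg protein was run on 10% SDS-PAGE and immunoblotted for phospho-p44/42 and total p44/42.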

[2] = target: Cannabinoid receptor 1 (Homo sapiens) (UniProt P21554); assay: Displacement of [3H]CP55940 from cannabinoid CB1 receptor (unknown origin) expressed in HEK293 cells after 60 mins by liquid scintillation counting; format: cell-based
Outline: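 Membranes from HEK293 cells transiently transfected with CB1 (calcium phosphate), harvested 24 h post-transfection. […] At least nine test concentrations, 100 pM–100 μM. Nonspecific binding defined with 1 μM unlabeled CP55,940. Bound ligand kept below 10%. Filtration on GF/C. Duplicates, ≥3 independent experiments. KB and α obtained by nonlinear regression using the allosteric ternary complex model.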

[3] = target: Cannabinoid receptor 1 (Homo sapiens) (UniProt P21554); assay: Allosteric modulation of cannabinoid CB1 receptor (unknown origin) expressed in HEK293 cells assessed as inhibition of CP55940-induced [35S]GTPgammaS binding after 60 mins by liquid scintillation counting; format: functional, cell-based
Outline: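 Membranes from HEK293 cells transiently expressing CB1 (calcium phosphate transfection, harvested 24 h) were used at 7.5 μg per assay. They were incubated 60 min at 30 °C in Tris pH 7.4, MgCl2, EGTA and NaCl with 0.1 nM [35S]GTPγS, 10 μM GDP, 0.1% BSA and CP55,940 (100 pM–100 μM), with or without modulator. Nonspecific binding was taken with 10 μM GTPγS. Read-out was filtration and scintillation counting, duplicates, ≥3 experiments.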

[4] = target: Cannabinoid receptor 1 (Homo sapiens) (UniProt P21554); assay: Positive allosteric modulation of cannabinoid CB1 receptor (unknown origin) expressed in HEK293 cells assessed as induction of ERK1/2 phosphorylation by Western blot analysis in presence of siRNA targeting beta-arrestin 1; format: cell-based; outline: as §1
[5] = target: Cannabinoid receptor 1 (Homo sapiens) (UniProt P21554); assay: Positive allosteric modulation of cannabinoid CB1 receptor (unknown origin) expressed in HEK293 cells assessed as induction of ERK1/2 phosphorylation by Western blot analysis in absence of siRNA targeting beta-arrestin 1; format: cell-based; outline: as §1
[6] = target: Cannabinoid receptor 1 (Homo sapiens) (UniProt P21554); assay: Positive allosteric modulation of cannabinoid CB1 receptor (unknown origin) expressed in HEK293 cells assessed as induction of ERK1/2 phosphorylation at 0.05 to 10 uM in presence of CP55940 for 5 mins and pre-treated with PTX for 16 hrs by Western blot analysis; format: cell-based; outline: as §1

Cannabinoid receptor 1 (Homo sapiens), sequence (P21554 whole entry): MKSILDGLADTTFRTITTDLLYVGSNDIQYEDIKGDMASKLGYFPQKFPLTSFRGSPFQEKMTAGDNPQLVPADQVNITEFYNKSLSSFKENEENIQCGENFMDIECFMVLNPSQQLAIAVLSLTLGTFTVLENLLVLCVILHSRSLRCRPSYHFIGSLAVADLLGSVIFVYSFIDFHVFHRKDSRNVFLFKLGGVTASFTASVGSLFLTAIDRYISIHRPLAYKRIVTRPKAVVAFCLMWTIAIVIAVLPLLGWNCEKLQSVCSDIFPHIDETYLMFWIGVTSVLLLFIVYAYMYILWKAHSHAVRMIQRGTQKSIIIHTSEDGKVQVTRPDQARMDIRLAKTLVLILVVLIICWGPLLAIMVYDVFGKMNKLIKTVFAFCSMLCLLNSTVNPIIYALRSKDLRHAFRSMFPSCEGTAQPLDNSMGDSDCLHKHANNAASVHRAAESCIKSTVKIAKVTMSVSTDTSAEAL

Row | SMILES | Activity [1] | Kb [2] | inhibition [3] | inhibition [4] | inhibition [5] | Activity [6]
1 | CCCc1c(C(=O)NCCc2ccc(N(C)C)cc2)[nH]c2ccc(Cl)cc12 | Active | 259 nM | Dose-dependent effect | inactive | Dose-dependent effect | –
2 | CCc1c(C(=O)NCCc2ccc(N(C)C)cc2)[nH]c2cc(F)ccc12 | – | 1580 nM | – | – | – | –
3 | CCCc1c(C(=O)NCCc2ccc(N3CCCCC3)cc2)[nH]c2ccc(Cl)cc12 | – | 1750 nM | – | – | – | –
4 | CCc1c(C(=O)NCCc2ccc(N(C)C)cc2)[nH]c2cc(Cl)ccc12 | – | 3670 nM | – | – | – | –
5 | CCCCc1c(C(=O)NCCc2ccc(N(C)C)cc2)[nH]c2ccc(Cl)cc12 | – | 209 nM | – | – | – | –
6 | CCCCCCc1c(C(=O)NCCc2ccc(N(C)C)cc2)[nH]c2ccc(Cl)cc12 | Active | 89.1 nM | Dose-dependent effect | inactive | Dose-dependent effect | Active
